Published values collected from several papers.
Compare with care: the assays were run in different laboratories. pIC50: −log10 of the molar value.
Effect on: cell growth or viability

| Structure (SMILES) | cell line | technique | time | pIC50 |
| --- | --- | --- | --- | --- |
| Cc1cc(Oc2ccc(NC(=O)c3cc(-c4cccs4)no3)cc2F)n2ncnc2n1 | L02 | MTT |  | < 4.30 |
| C=C(C)C(=O)Nc1ccc(-c2c(-c3ccc(Oc4nccc(C)n4)c(F)c3)c3c(N)ncnc3n2C)cc1 | Li-7 | ATP luminescence | 96 h | < 5.00 |
| Cc1cc(Oc2ccc(NC(=O)c3sc(-c4ccccc4)nc3C)cc2F)n2ncnc2n1 | L02 | MTT |  | < 4.30 |
| O=C(O)/C=C/c1ccc(O)cc1 | PANC-1 | MTT |  | < 4.30 |
| COc1c(C)cnc(COc2ccc(NC(=O)Nc3ccc(Cl)c(C(F)(F)F)c3)cc2)c1C | L02 | MTT | 72 h | < 4.00 |
| COc1cc(-c2ncn(/C=C\C(=O)OC(C)C)n2)cc(C(F)(F)F)c1 | OCI-AML2 |  | 72 h | 7.77 |
| COc1ccnc(COc2ccc(NC(=O)Nc3cc(F)cc(F)c3)cc2)c1OC | L02 | MTT | 72 h | < 4.00 |
| c1ccc(-c2ccccn2)nc1 | L02 | MTT | 48 h | < 4.30 |
| Cc1c(OCC(F)(F)F)ccnc1COc1ccc(NC(=O)Nc2ccc(Cl)cc2)cc1 | L02 | MTT | 72 h | < 4.00 |
| CC(C)[C@H](N)C(=O)N1CCC[C@H]1B(O)O | OCI-AML2 | ATP luminescence | 48 h | 7.10 |
| COC1=C2C[C@@H](C)C[C@H](OC)[C@H](O)[C@@H](C)/C=C(\C)[C@H](OC(N)=O)[C@@H](OC)/C=C\C=C(/C)C(=O)NC(=CC1=O)C2=O | ARPE-19 | MTT |  | 7.00 |
| Nc1ncc(-c2cnn(C3CCNCC3)c2)cc1-c1nnc(CC2CC2)o1 | OCI-AML-3 | trypan blue | 72 h | 6.32 |
| Oc1ccc(Nc2nc(-c3ccc(Cl)cc3)cs2)cc1 | WM-115 | MTS | 24 h | 4.41 |
| CC[C@]1(O)C[C@H]2CN(CCc3c([nH]c4ccccc34)[C@@](C(=O)OC)(c3cc4c(cc3OC)N(C=O)[C@H]3[C@@](O)(C(=O)OC)[C@H](OC(C)=O)[C@]5(CC)C=CCN6CC[C@]43[C@@H]65)C2)C1 | NALM-6 | MTT | 48 h | 9.06 |
| COc1ccnc(COc2ccc(NC(=O)Nc3ccc(Cl)cc3)cc2)c1OC | L02 | MTT | 72 h | < 4.00 |
| Cc1cc(Oc2ccc(NC(=O)c3sc(-c4ccccn4)nc3C)cc2F)c2nncn2n1 | L02 | MTT |  | < 4.30 |
| Cc1ccc(S(=O)(=O)OCC(=O)Nc2ccc(C(=O)O)c(O)c2)cc1 | OCI-AML2 |  |  | 3.95 |
| Cc1cc(Oc2ccc(NC(=O)c3sc(-c4ccncc4)nc3C)cc2F)c2nncn2n1 | L02 | MTT |  | < 4.30 |

| Structure (SMILES) | cell line | technique | time | pIC50 |
| --- | --- | --- | --- | --- |
| COCCCOc1ccnc(COc2ccc(NC(=O)Nc3ccc(Cl)c(C(F)(F)F)c3)cc2)c1C | L02 | MTT | 72 h | < 4.00 |
| COc1ccc(C(=O)O[C@@H]2CN3Cc4c(cc5c(c4OC)OCO5)[C@@]24C=C[C@H](OC)C[C@@H]34)cc1OC | PANC-1 | WST-1 |  | 5.64 |
| O=C(N/N=C/c1c(O)ccc2ccccc12)c1cc(-c2ccc3ccccc3c2)n[nH]1 | WM-115 | MTS | 48 h | 5.25 |
| CO[C@H]1/C=C\C=C(/C)C(=O)NC2=C(c3ccccc3)C(=O)C(NCCN(C)C)=C(C[C@@H](C)C[C@H](OC)[C@H](O)[C@@H](C)/C=C(\C)[C@@H]1OC(N)=O)C2=O | ARPE-19 | MTT |  | 5.09 |
| Cc1c(OCC(F)(F)F)ccnc1COc1ccc(NC(=O)Nc2cc(F)cc(F)c2)cc1 | L02 | MTT | 72 h | < 4.00 |
| Cc1cc(Oc2ccc(NC(=O)c3sc(-c4ccccn4)nc3C)cc2F)n2ncnc2n1 | L02 | MTT |  | < 4.30 |
| CC(=O)c1cccc(/N=N/c2cc(/C=C/C(=O)O)ccc2O)c1 | PANC-1 | MTT |  | < 4.30 |
| COCCCOc1ccnc(COc2ccc(NC(=O)Nc3cccc(C(F)(F)F)c3)cc2)c1C | L02 | MTT | 72 h | < 4.00 |
| Clc1ccnc2c1ccc1c(Cl)ccnc12 | L02 | MTT | 48 h | < 4.30 |
| COc1c(C)cnc(COc2ccc(NC(=O)Nc3ccc(F)cc3)cc2)c1C | L02 | MTT | 72 h | < 4.00 |
| COc1cc2c(Oc3ccc(NC(=O)C4(C(=O)Nc5ccc(F)cc5)CC4)cc3F)ccnc2cc1OCCCN1CCOCC1 | L02 | MTT |  | < 4.30 |
| Cc1cnc(-c2ccc(-c3ccc(NC(=O)Nc4c(F)cc(F)cc4F)cc3F)c3c2C(=O)NC3)[nH]1 | OCI-AML-3 |  |  | 7.93 |
| C=CCNC1=C2C[C@@H](C)C[C@H](OC)[C@H](O)[C@@H](C)/C=C(\C)[C@H](OC(N)=O)[C@@H](OC)/C=C\C=C(/C)C(=O)NC(=CC1=O)C2=O | ARPE-19 | MTT |  | 6.00 |
| Oc1c(I)cc(Cl)c2cccnc12 | L02 | MTT | 48 h | 4.10 |
| COc1cc(C2Oc3cc([C@H]4Oc5cc(O)cc(O)c5C(=O)[C@@H]4O)ccc3OC2CO)ccc1O (some centres unmarked) | RWPE-1 | CCK-8 | 72 h | < 3.52 |
| CCN1C(=O)N(c2c(F)c(OC)cc(OC)c2F)Cc2cnc3[nH]c(CN4CCOCC4)cc3c21 | Li-7 | ATP luminescence | 96 h | 7.27 |
| CC[C@@H](C)[C@H](N)C(=O)N1Cc2ccccc2C1 | OCI-AML2 | ATP luminescence |  | 6.52 |
